# Data as given in ChEMBL document CHEMBL2029236, “Tubulin binding, protein-bound conformation in solution, and antimitotic cellular profiling of noscapine and its derivatives” (J Med Chem, 2012).
# The source made the active and inactive calls. The rule behind the calls is not given here.
# Experiments:
# SNU-398 [1] = assay: Cell cycle arrest in human SNU398 cells assessed as accumulation at G1 phase at 2 uM after 24 hrs by FACS analysis (reference value: 55.8%); assay type: functional
# [2] = Antiproliferative activity against human PLC/PRF/5 cells; assay type: functional, cell-based
# Summary of the method: (§1)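 Cell viability assay in hepatocellular carcinoma cell lines; IC50 values derived from concentration–response data and reported in nM.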
# SNU-398 [3] = assay: Cell cycle arrest in human SNU398 cells assessed as accumulation at G2 phase at 2 uM after 24 hrs by FACS analysis (reference value: 38.2%); assay type: functional
# [4] = Cell cycle arrest in human PLC/PRF/5 cells assessed as accumulation at sub-G1 phase at 2 uM after 24 hrs by FACS analysis (reference value: 1.4%); assay type: functional, cell-based
# SNU-398 [5] = assay: Antiproliferative activity against human SNU398 cells; assay type: functional, cell-based; summary of the method: as §1
# SNU-398 [6] = assay: Cell cycle arrest in human SNU398 cells assessed as accumulation at sub-G1 phase at 2 uM after 24 hrs by FACS analysis (reference value: 1.2%); assay type: functional
# [7] = Cell cycle arrest in human PLC/PRF/5 cells assessed as accumulation at G1 phase at 2 uM after 24 hrs by FACS analysis (reference value: 66.8%); assay type: functional, cell-based
# Bos taurus [8] = species: Bos taurus; assay: Binding affinity to calf brain tubulin assessed as increase in fluorescence at 10 uM by fluorometry relative to control
# Summary of the method: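 Fluorescence emission spectra of 10 μM ligand with and without 10 μM tubulin in 10 mM sodium phosphate, 0.1 mM GTP, pH 7.0, 25 °C. Emission intensity (425 nm maximum) and anisotropy were compared between bound and unbound ligand.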
# [9] = Cell cycle arrest in human PLC/PRF/5 cells assessed as accumulation at G2 phase at 2 uM after 24 hrs by FACS analysis (reference value: 26.1%); assay type: functional, cell-based
# Bos taurus [10] = species: Bos taurus; assay: Inhibition of calf brain tubulin assembly at 10 uM by fluorometry in presence of vinblastine
# [11] = Inhibition of calf brain tubulin assembly; design: species or system Bos taurus
# Summary of the method: (§2)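 Read-out: amount of pelleted polymerized tubulin across a compound concentration range. EC50 taken at 50% reduction of the pellet. Average of three experiments.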
# [12] = Antiproliferative activity against human JHH4 after 72 hrs by CellTiter Glo assay; assay type: functional; summary of the method: as §1
# Bos taurus [13] = species: Bos taurus; assay: Inhibition of calf brain tubulin assembly at 10 uM by fluorometry in presence of pironetin
# [14] = Antiproliferative activity against human Hep3B after 72 hrs by CellTiter Glo assay; assay type: functional, Hep 3B2; summary of the method: as §1
# Bos taurus [15] = species: Bos taurus; assay: Inhibition of calf brain tubulin assembly at 10 uM by fluorometry in presence of podophyllotoxin
# Bel-7402 = assay: Antiproliferative activity against human Bel7402 after 72 hrs by CellTiter Glo assay; assay type: functional, cell-based; conditions: Bel-7402, 72 h; summary of the method: as §1
# [16] = Antiproliferative activity against human MHCC97H after 72 hrs by CellTiter Glo assay; assay type: functional; summary of the method: as §1
# Bos taurus [17] = species: Bos taurus; assay: Inhibition of calf brain tubulin assembly at 1 mM; summary of the method: as §2
# HepG2 = assay: Antiproliferative activity against human HepG2 after 72 hrs by CellTiter Glo assay; assay type: functional, cell-based; conditions: HepG2, 72 h; summary of the method: as §1
# Huh-7 = assay: Antiproliferative activity against human HuH7 after 72 hrs by CellTiter Glo assay; assay type: functional, cell-based; conditions: Huh-7, 72 h; summary of the method: as §1
# SNU-398 [18] = assay: Antiproliferative activity against human SNU398 after 72 hrs by CellTiter Glo assay; assay type: functional, cell-based; conditions: SNU-398, 72 h; summary of the method: as §1
# Bos taurus [19] = species: Bos taurus; assay: Inhibition of calf brain tubulin assembly at 10 uM by fluorometry in presence of isohomohalichondrin
# [20] = Antiproliferative activity against human PLC/PRF/5 after 72 hrs by CellTiter Glo assay; assay type: functional; conditions: PLC-PRF-5, 72 h; summary of the method: as §1
# [21] = Antiproliferative activity against human JHH7 after 72 hrs by CellTiter Glo assay; assay type: functional; summary of the method: as §1
# SMMC-7721 = assay: Antiproliferative activity against human SMMC7721 after 72 hrs by CellTiter Glo assay; assay type: functional, cell-based; conditions: SMMC-7721, 72 h; summary of the method: as §1
# Bos taurus [22] = species: Bos taurus; assay: Binding affinity to calf brain tubulin assessed as binding constant by fluorometry; assay type: tissue-based
# Summary of the method: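 Fluorescence titration in 10 mM sodium phosphate, 0.1 mM GTP, pH 7.0, 25 °C. Ligand at 5 μM was titrated with tubulin up to 100 μM. Bound and free ligand were quantified from the change in ligand fluorescence. Binding constant fitted assuming a single site, 1:1 stoichiometry and 0.87 sites per dimer. Average of five experiments.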
# SNU-387 = assay: Antiproliferative activity against human SNU387 after 72 hrs by CellTiter Glo assay; assay type: functional, cell-based; conditions: SNU-387, 72 h; summary of the method: as §1
# Bos taurus [23] = species: Bos taurus; assay: Inhibition of calf brain tubulin assembly at 10 uM by fluorometry in presence of gossipol
# Bos taurus [24] = species: Bos taurus; assay: Binding affinity to calf brain tubulin alpha/beta heterodimer assessed as increase in proton signal at […] by STD NMR analysis
# Summary of the method: (§3)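 STD NMR with freshly prepared tubulin α/β heterodimer. Ligand:protein molar ratio 30:1 ([…], […]). Read-out: enhancement of ligand proton signals in STD spectra versus an off-resonance reference spectrum acquired without protein irradiation.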
# Bos taurus [25] = species: Bos taurus; assay: Binding affinity to calf brain tubulin alpha/beta heterodimer by NOE method; assay type: tissue-based
# Summary of the method: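 Transferred NOE (TR-NOESY) of ligand with tubulin α/β heterodimer at 500 MHz, 298 K. The sign of the NOE cross-peaks is compared between ligand with tubulin and free ligand. Bound conformation derived with molecular mechanics.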
# SNU-475 = assay: Antiproliferative activity against human SNU475 after 72 hrs by CellTiter Glo assay; assay type: functional, cell-based; conditions: SNU-475, 72 h; summary of the method: as §1
# Bos taurus [26] = species: Bos taurus; assay: Binding affinity to calf brain tubulin alpha/beta heterodimer assessed as increase in proton signal at […] by STD NMR analysis in the presence of noscapine; summary of the method: as §3
# Bos taurus [27] = species: Bos taurus; assay: Inhibition of calf brain tubulin assembly at 10 uM by fluorometry in presence of noscapine
# SNU-449 = assay: Antiproliferative activity against human SNU449 after 72 hrs by CellTiter Glo assay; assay type: functional, cell-based; conditions: SNU-449, 72 h; summary of the method: as §1
# Bos taurus [28] = species: Bos taurus; assay: Inhibition of calf brain tubulin assembly at 10 uM by fluorometry in presence of nocodazole
# SNU-423 = assay: Antiproliferative activity against human SNU423 after 72 hrs by CellTiter Glo assay; assay type: functional, cell-based; conditions: SNU-423, 72 h; summary of the method: as §1
# [29] = Antiproliferative activity against human SNU182 after 72 hrs by CellTiter Glo assay; assay type: functional, cell-based; conditions: SNU-182, 72 h; summary of the method: as §1
# [30] = Metabolic stability in S9 fraction assessed as compound remaining; assay type: ADME, subcellular
# [31] = Metabolic stability in microsomes assessed as compound remaining; assay type: ADME, Microsome
# Bos taurus [32] = species: Bos taurus; assay: Binding affinity to calf brain tubulin assessed as increase in fluorescence at 10 uM by fluorometry in presence of Mg2+
# [33] = Antiproliferative activity against human JHH2 after 72 hrs by CellTiter Glo assay; assay type: functional; summary of the method: as §1
smiles,measurement,setting,value
COc1ccc2c(c1O)C(=O)O[C@@H]2[C@H]1c2c(cc3c(c2OC)OCO3)CCN1C,Activity,SNU-398 [1],33.5%
same,IC50,[2],> 2000 nM
same,Activity,SNU-398 [3],47.8%
same,Activity,[4],8.7%
same,IC50,SNU-398 [5],> 2000 nM
same,Activity,SNU-398 [6],15.2%
same,Activity,[7],62.8%
same,Activity,Bos taurus [8],inactive
same,Activity,[9],23.3%
COc1ccc2c(c1N)C(=O)O[C@@H]2[C@H]1c2c(cc3c(c2OC)OCO3)CCN1C,inhibition,Bos taurus [10],Active
same,Activity,SNU-398 [1],22.9%
same,IC50,[2],237 nM
same,Activity,SNU-398 [3],59.8%
same,EC50,[11],1200 nM
same,Activity,[4],8.4%
same,IC50,[12],107 nM
same,inhibition,Bos taurus [13],Active
same,IC50,[14],> 1000 nM
same,inhibition,Bos taurus [15],Active
same,IC50,Bel-7402,78.4 nM
same,IC50,[16],351 nM
same,inhibition,Bos taurus [17],50%
same,IC50,HepG2,> 1000 nM
same,IC50,Huh-7,218 nM
same,IC50,SNU-398 [18],324 nM
same,inhibition,Bos taurus [19],Active
same,IC50,[20],278 nM
same,IC50,[21],318 nM
same,IC50,SMMC-7721,109 nM
same,IC50,SNU-398 [5],94.3 nM
same,Activity,SNU-398 [6],13.8%
same,Activity,Bos taurus [22],1.15 ×10⁵ /M
same,IC50,SNU-387,59.5 nM
same,inhibition,Bos taurus [23],Active
same,inhibition,Bos taurus [24],Active
same,Activity,Bos taurus [25],Active
same,IC50,SNU-475,584 nM
same,inhibition,Bos taurus [26],Active
same,Activity,[7],18%
same,inhibition,Bos taurus [27],Active
same,IC50,SNU-449,283 nM
same,inhibition,Bos taurus [28],inactive
same,fold change (FC),Bos taurus [8],11
same,IC50,SNU-423,226 nM
same,IC50,[29],508 nM
same,Stability,[30],< 5%
same,Stability,[31],< 5%
same,Activity,Bos taurus [32],Active
same,IC50,[33],> 1000 nM
same,Activity,[9],67%
COC(=O)Nc1nc2cc(C(=O)c3cccs3)ccc2[nH]1,inhibition,Bos taurus [10],Active
same,inhibition,Bos taurus [13],Active
same,inhibition,Bos taurus [15],Active
same,inhibition,Bos taurus [19],Active
same,Activity,Bos taurus [22],4 ×10⁵ /M
same,inhibition,Bos taurus [23],Active
same,inhibition,Bos taurus [27],Active
same,inhibition,Bos taurus [28],inactive
